Only some compounds are listed: those with a hit (about 3.5% of all), similar ones and a draw of the others.
rRNA inh HTS: reduced GFP signal of wild-type E. coli, primary screen, bacterial rRNA inhibitor project, GFP/RFP fluorescence, OD600, single point | GFP signal change (wild-type ribosome), % (test concentration not listed) | E. coli WT GFP vs humanized-ribosome RFP mutants, 24 h; hits give low values; DMSO median 0, no signal -100 | 350,000 compounds, 1.6% hits;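 active means significant combined selectivity score with lowered wild-type GFP, culture density cut under 30%, mutant RFP and density less affected; inactive means any of these conditions unmet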
DENV2 CPE: inhibitors of DENV2 cytopathic effect, primary screen, cell-based, plate reader, single concentration | DENV2-infected cells, cytopathic effect rescue | CPE inhibition, % at 9.99 µM | 350,000 compounds, 1.7% hits; in the data active means CPE inhibition above about 20%, passing the limit was not always enough; inconclusive means no clear call, values can overlap the other calls; tested in BHK-21 cells;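 further: 0% = median of neutral control wells and 100% = median of positive control wells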
FN deposition inh: inhibitors of fibronectin matrix deposition, primary screen, AH1F cells, Alexa488-fibronectin fluorescence, plate reader; AH1F fibroblasts, overnight; inhibition, % at 12.6 µM; 350,000 compounds, 0.086% hits; AID 743247, 2014;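 active means mean inhibition across replicates of 30% or more, regardless of how many single replicates reach that level; inconclusive means mean under 30% yet at least half of replicates reach 30%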;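 further: positive control wells lacked labelled fibronectin entirely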
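test system = AH1F fibroblasts assembling fluorescent fibronectin matrix | quantity = 10000 AH1F cells per well | buffer or medium = DMEM plus 2% serum, read in PBS | doses = single dose, pinned | incubation = 1 h cell attachment, overnight exposure to compound and label | detection = fluorescence at 485 nm excitation, 525 nm emission | read-out basis = inhibition from reduced deposited-fibronectin fluorescence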
Env fusion inh: inhibitors of HIV-1 Env-driven cell-cell fusion, primary screen, HeLa-JRFL effector, CEM21 target cells, luciferase. inhibition, % at 12.3 µM. 360,000 compounds, 1.1% hits;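 active means mean replicate inhibition score of at least 50 and every replicate individually at or above 50; inconclusive means only one of the two criteria met; inactive means mean below 50 and not all replicates reaching 50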;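 further: 0% = plate neutral controls and 100% = maraviroc near 300 nM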
PglD DTNB: C. jejuni PglD acetyltransferase inhibitors, primary screen, biochemical, DTNB colorimetric, single point; UDP-N-acetylbacillosamine N-acetyltransferase PglD (Campylobacter jejuni); purified PglD enzyme, DTNB colorimetric CoA detection; inhibition, % at 12.5 µM; 360,000 compounds, 0.098% hits; AID 602405, 2012; in the data active means inhibition above about 16%, passing the limit was not always enough; inconclusive means no clear call, values can overlap the other calls
PGC1a acetyl inh: inhibitors of PGC1a acetylation signal, primary screen, cell-based, U2OS, AlphaScreen, inhibitor mode | AlphaScreen anti-acetyl-lysine; with virally co-expressed GCN5 acetyltransferase | inhibition, % at 15.6 µM | 350,000 compounds, 0.17% hits | AID 651687, 2012;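 active means every replicate shows inhibition of at least 40%; inconclusive means mean inhibition at least 40% but some replicate below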;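 further: 0% = neutral control wells and 100% = positive control wells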
* marks the source's active call; other numbers are inactive results; ? = inconclusive; . = not tested or not shown; [ ] = remark or other dose.

SMILES	rRNA inh HTS	DENV2 CPE	FN deposition inh	Env fusion inh	PglD DTNB	PGC1a acetyl inh
CC(C)(C)n1cc(C(=O)c2ccccc2)cc1-c1ccccc1	0	36*	7	7	-2	.
O=C(Cc1cccnc1)N1CCCCN2[C@H](C1)[C@H](c1ccc(C#CC3CC3)cc1)[C@@H]2CO	.	-2	.	.	1	1
Nc1cnn(-c2ccccc2)c(=O)c1Cl	10	30*	0	3	2	10
Cc1cc(OCc2ccc([N+](=O)[O-])cc2)c2c3c(c(=O)oc2c1)CCCC3	-1	151*	-2	10	1	.
O=C1NC(=O)C2(Cc3cc([N+](=O)[O-])ccc3N3CCN(C(=O)c4ccccc4)CC32)C(=O)N1 (stereo not drawn)	-29*	-3	7	-7	7	12
C[C@H]1CCCC(=O)CCCCCc2cc(O)cc(O)c2C(=O)O1	.	11	-2	12	3	7
COc1ccc(OC(=O)N(C)C[C@@H]2OCc3ccccc3-c3c(n(C)c4ccccc34)C(=O)N([C@H](C)CO)C[C@@H]2C)cc1	4	-3	11	69*	-7	-3
C[C@H]1C[C@@H](C)C(=O)[C@@H]([C@H](O)CC2CC(=O)NC(=O)C2)C1	.	124*	.	.	0	68*
C[C@@H]1O[C@@H](O[C@H]2C[C@@H](O)[C@]3(CO)[C@H]4[C@H](O)C[C@]5(C)[C@@H](C6=CC(=O)OC6)CC[C@]5(O)[C@@H]4CC[C@]3(O)C2)[C@H](O)[C@H](O)[C@H]1O	.	.	.	.	2	83*
Cc1ccc(N)c(C)c1	4	82*	.	.	1	4
O=c1[nH]c(=O)n(Cc2ccc(F)cc2)c(O)c1/C=N/Nc1ccccc1	-21	34*	3	21	.	.
CC/C=C/CC(=O)N[C@@H](c1ccccc1)[C@@H](O)C(=O)O[C@H]1C[C@@]2(O)[C@@H](OC(=O)c3ccccc3)C3[C@](C)(C(=O)[C@H](OC(C)=O)C(=C1C)C2(C)C)[C@@H](O)C[C@H]1OC[C@@]31OC(C)=O (stereo partly drawn)	12	28*	.	.	-2	-9
Oc1ccc2c3c1OC1c4[nH]c5ccccc5c4C[C@@]4(O)C(C2)N(CC2CC2)CC[C@]314 (stereo partly drawn)	8	-10	.	.	0	-3
COC(=O)C1=C(c2ccc(Cl)c(C(F)(F)F)c2)C[C@@H]2CC[C@H]1N2C(=O)NCc1cc(C)oc1C(F)(F)F	6	25*	2	41	-1	4
C=CCN1C[C@H](C)N(C(c2ccc(C(=O)N(CC)CC)cc2)c2cccc(OC)c2)CC1C (stereo partly drawn)	1	9	.	.	.	.
COC(=O)C1=C(c2cc3ccccc3o2)C[C@@H]2CC[C@H]1N2C(=O)NCc1cccc2ccccc12	.	.	-1	101*	1	-13
COc1cc(O)c2c(c1)/C=C/C[C@H](O)[C@H](O)C(=O)CCC[C@H](C)OC2=O	-25*	9	3	12	2	-24
Cc1cccc(NP(=O)(Oc2ccccc2F)Oc2ccccc2F)c1C	-29*	-1	0	.	8	.
O=C(Cc1ccccn1)N1CCCCN2[C@H](C1)[C@@H](c1ccc(C#Cc3ccccc3)cc1)[C@@H]2CO	-59	-6	.	.	-2	7
COc1ccc(C#Cc2ccc([C@@H]3[C@@H](CO)N4CCCCN(C(=O)Cc5ccccc5)C[C@H]34)cc2)cc1	-37	-24	.	.	-4	-1
Cc1cccc(S(=O)(=O)N2[C@@H]3Cn4c(ccc(-c5ccccc5)c4=O)[C@H]2[C@@H](C(=O)O)[C@@H]3CO)c1	0	-4	.	.	-3	.
CC[N+](C)(CC)CCCCOc1ccc2c(c1)C(=O)c1cc(OCCCC[N+](C)(CC)CC)ccc1-2	-53*	0	-2	0	-7	-5
CC(=O)NC1CC2CCC(C1)N2 (stereo not drawn)	.	.	-10	-28	5	2
COC(=O)C[C@]1(C(=O)OC)CN(C#N)N(c2ccc(Cl)cc2)C12c1ccccc1-c1ccccc12	18	.	41*	-30	-3	18
O=S(=O)(NC1CCCCCCC1)OCC(Cl)(Cl)Cl	-27	34*	5	-12	-3	-7
SMILES	rRNA inh HTS	DENV2 CPE	FN deposition inh	Env fusion inh	PglD DTNB	PGC1a acetyl inh
C[C@H](CO)N1C[C@H](C)[C@@H](CN(C)C(=O)Oc2cccc3ccccc23)OCc2cnnn2CCCC1=O	-2	?	4	4[16.7 µM]	-2	4
CCCNC(=O)[C@@H]1[C@@H](CO)[C@@H]2Cn3c(cccc3=O)[C@@H]2N1C	5	0	-5	2[16.7 µM]	-1	.
COc1ccc(CCn2c(O)c(C=NCCN3CCCCC3)c(=O)[nH]c2=O)cc1OC	.	.	0	-7	-2	4
O=C1NC(=O)C(=Cc2ccc(OCC(=O)N3CCOCC3)cc2)C(=O)N1	12	64*	10	.	.	.
COc1ccc(NC(=S)NC(NC(=O)CF)C(Cl)(Cl)Cl)cc1[N+](=O)[O-] (stereo not drawn)	-22*	1	9	14	-4	.
Oc1ccccc1CN(CCc1ccccc1)Cc1ccccc1	-26*	0	-9	-6	0	-24
COc1ccc(C#Cc2ccc([C@@H]3[C@H]4CN(C(=O)Cc5ccccc5)CCCCN4[C@H]3CO)cc2)cc1	-4	-23	.	.	-6	-1
COc1ccc(C#Cc2ccc([C@H]3[C@@H](CO)N4CCCCN(C(=O)Cc5ccccc5)C[C@@H]34)cc2)cc1	6	-4	.	.	-6	-5
O=C(Cc1ccccn1)N1CCCCN2[C@@H](CO)[C@@H](c3ccc(-c4ccccc4)cc3)[C@@H]2C1	3	8	.	.	2	4
COC(=O)C1=C(c2ccc(F)cc2OCc2ccccc2)C[C@@H]2CC[C@H]1N2C(=O)NCc1cccc(F)c1	11	?	-11	-13	-3	-24
CC(=O)[C@H]1CCC2C3CC[C@H]4C[C@@H](O)CC[C@]4(C)C3CC[C@@]21C (stereo partly drawn)	-2	0	-6	0	9	3
CC(C)NC(=O)N1C[C@@H]2C(c3ccccc3)[C@H](C1)N2C (stereo partly drawn)	-2	.	.	.	.	.
C1CCC2CCCCC2C1 (stereo not drawn)	4	33*	.	.	5	-6
Cc1cc2c(C(C)C)c(O)c(O)c(C=O)c2c(O)c1-c1c(C)cc2c(C(C)C)c(O)c(O)c(C=O)c2c1O	-7.7*	9	13	61*	-5	0
O=C(O)C(O)(c1ccccc1)C1CCCC1 (stereo not drawn)	.	.	33*	-18	2	-3
